Measured values published in ChEMBL document CHEMBL3046604, “Synthesis and fungistatic activity of new groups of 2,4-dihydroxythiobenzoyl derivatives against phytopathogenic fungi” (J Agric Food Chem, 2003).

Tests used:
Fusarium culmorum [1] = test: Fungistatic activity against Fusarium culmorum assessed as mycelial growth inhibition at 200 ug/ml after 4 to 8 days relative to control; type: functional; conditions: read-out: GI
In short: (§1)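 Compound solutions or suspensions were diluted into PDA agar to final 200 or 20 µg/mL and poured into Petri dishes. Once the agar set, mycelium-covered agar disks of the fungus were placed at three sites on the surface. Linear colony growth was measured after 4-8 days, depending on the culture. Inhibition J = [(C − T)/C] × 100 versus untreated control, reported on a four-degree scale.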

[2] = Lipophilicity, log K of the compound in methanol-water mixture by HPLC; type: physicochemical
In short: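 Reversed-phase HPLC on a Hypersil BDS C18 column (5 µm, 150 × 4.6 mm) with UV detection at 320 nm. Samples were dissolved in methanol. Mobile phase was methanol at varying volume fractions in 10 mM acetate buffer pH 4, run at 1 mL/min and room temperature. Dead time was taken from injection of acetone dissolved in water.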

Alternaria alternata [3] = test: Fungistatic activity against Alternaria alternata assessed as mycelial growth inhibition at 20 ug/ml after 4 to 8 days relative to control; type: functional; conditions: read-out: GI; in short: as §1
Blumeria graminis [4] = test: Fungistatic activity against Blumeria graminis infested wheat seedling assessed as inhibition of fungal infection at 1000 ug/ml applied as spray after 7 to 14 days under green house conditions relative to control; type: functional
In short: (§2)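 Greenhouse test on healthy wheat seedlings with Erysiphe graminis. At the well-developed first-leaf stage, plants were sprayed with compound solution at 1000 or 500 µg/mL, 10 mL of solution per treatment, with three repeats in 9 cm paraffin cups.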

Rhizoctonia solani [5] = test: Fungistatic activity against Rhizoctonia solani assessed as mycelial growth inhibition at 200 ug/ml after 4 to 8 days relative to control; type: functional; conditions: read-out: GI; in short: as §1
Botrytis cinerea [6] = test: Fungistatic activity against Botryotinia fuckeliana assessed as mycelial growth inhibition at 20 ug/ml after 4 to 8 days relative to control; type: functional; conditions: read-out: GI; in short: as §1
Fusarium culmorum [7] = test: Fungistatic activity against Fusarium culmorum assessed as mycelial growth inhibition at 20 ug/ml after 4 to 8 days relative to control; type: functional; conditions: read-out: GI; in short: as §1
Botrytis cinerea [8] = test: Fungistatic activity against Botryotinia fuckeliana assessed as mycelial growth inhibition at 200 ug/ml after 4 to 8 days relative to control; type: functional; conditions: read-out: GI; in short: as §1
Alternaria alternata [9] = test: Fungistatic activity against Alternaria alternata assessed as mycelial growth inhibition at 200 ug/ml after 4 to 8 days relative to control; type: functional; conditions: read-out: GI; in short: as §1
Phytophthora cactorum [10] = test: Fungistatic activity against Phytophthora cactorum assessed as mycelial growth inhibition at 200 ug/ml after 4 to 8 days relative to control; type: functional; conditions: read-out: GI; in short: as §1
Blumeria graminis [11] = test: Fungistatic activity against Blumeria graminis infested wheat seedling assessed as inhibition of fungal infection at 500 ug/ml applied as spray after 7 to 14 days under green house conditions relative to control; type: functional; in short: as §2
Phytophthora cactorum [12] = test: Fungistatic activity against Phytophthora cactorum assessed as mycelial growth inhibition at 20 ug/ml after 4 to 8 days relative to control; type: functional; conditions: read-out: GI; in short: as §1
Rhizoctonia solani [13] = test: Fungistatic activity against Rhizoctonia solani assessed as mycelial growth inhibition at 20 ug/ml after 4 to 8 days relative to control; type: functional; conditions: read-out: GI; in short: as §1

Question: For O=C(Nc1ccccc1)c1ccccc1NC(=S)c1ccc(O)cc1O, which inhibition of growth at 200 µg/mL (Fusarium culmorum [1]) is on record?
Answer: 61%

Question: What about the “log K” value [2] of the same molecule?
Answer: -0.37

Question: And the inhibition of growth at 20 µg/mL (Alternaria alternata [3])?
Answer: 0%

Question: And the inhibition at 1000 µg/mL (Blumeria graminis [4])?
Answer: 41%

Question: And the inhibition of growth at 200 µg/mL (Rhizoctonia solani [5])?
Answer: 61%

Question: And the inhibition of growth at 20 µg/mL (Botrytis cinerea [6])?
Answer: 0%

Question: And the inhibition of growth at 20 µg/mL (Fusarium culmorum [7])?
Answer: 0%

Question: And the inhibition of growth at 200 µg/mL (Botrytis cinerea [8])?
Answer: 41%

Question: And the inhibition of growth at 200 µg/mL (Alternaria alternata [9])?
Answer: 61%

Question: What about the inhibition of growth at 200 µg/mL (Phytophthora cactorum [10]) of the same molecule?
Answer: 61%

Question: What about the inhibition at 500 µg/mL (Blumeria graminis [11]) of the same molecule?
Answer: 0%

Question: And the inhibition of growth at 20 µg/mL (Phytophthora cactorum [12])?
Answer: 0%

Question: What about the inhibition of growth at 20 µg/mL (Rhizoctonia solani [13]) of the same molecule?
Answer: 21%

Question: For Oc1ccc(C(=S)NN=C(c2ccccc2)c2ccccc2)c(O)c1, which inhibition of growth at 200 µg/mL (Fusarium culmorum [1]) is on record?
Answer: 0%

Question: What about the “log K” value [2] of the same molecule?
Answer: 0.642

Question: What about the inhibition of growth at 20 µg/mL (Alternaria alternata [3]) of the same molecule?
Answer: 0%

Question: What about the inhibition at 1000 µg/mL (Blumeria graminis [4]) of the same molecule?
Answer: 21%

Question: And the inhibition of growth at 200 µg/mL (Rhizoctonia solani [5])?
Answer: 0%

Question: What about the inhibition of growth at 20 µg/mL (Botrytis cinerea [6]) of the same molecule?
Answer: 0%

Question: What about the inhibition of growth at 20 µg/mL (Fusarium culmorum [7]) of the same molecule?
Answer: 0%

Question: And the inhibition of growth at 200 µg/mL (Botrytis cinerea [8])?
Answer: 0%

Question: What about the inhibition of growth at 200 µg/mL (Alternaria alternata [9]) of the same molecule?
Answer: 41%

Question: And the inhibition of growth at 200 µg/mL (Phytophthora cactorum [10])?
Answer: 41%

Question: What about the inhibition at 500 µg/mL (Blumeria graminis [11]) of the same molecule?
Answer: 0%

Question: What about the inhibition of growth at 20 µg/mL (Phytophthora cactorum [12]) of the same molecule?
Answer: 0%

Question: And the inhibition of growth at 20 µg/mL (Rhizoctonia solani [13])?
Answer: 0%

Question: With Oc1ccc(C(=S)n2c(Cl)nc3ccccc32)c(O)c1 as the molecule, how does the inhibition of growth at 200 µg/mL (Fusarium culmorum [1]) read?
Answer: 81%

Question: And the “log K” value [2]?
Answer: 0.378

Question: And the inhibition of growth at 20 µg/mL (Alternaria alternata [3])?
Answer: 21%

Question: What about the inhibition at 1000 µg/mL (Blumeria graminis [4]) of the same molecule?
Answer: 41%

Question: And the inhibition of growth at 200 µg/mL (Rhizoctonia solani [5])?
Answer: 81%

Question: What about the inhibition of growth at 20 µg/mL (Botrytis cinerea [6]) of the same molecule?
Answer: 0%

Question: What about the inhibition of growth at 20 µg/mL (Fusarium culmorum [7]) of the same molecule?
Answer: 0%

Question: What about the inhibition of growth at 200 µg/mL (Botrytis cinerea [8]) of the same molecule?
Answer: 81%

Question: What about the inhibition of growth at 200 µg/mL (Alternaria alternata [9]) of the same molecule?
Answer: 81%

Question: And the inhibition of growth at 200 µg/mL (Phytophthora cactorum [10])?
Answer: 81%

Question: What about the inhibition at 500 µg/mL (Blumeria graminis [11]) of the same molecule?
Answer: 0%

Question: And the inhibition of growth at 20 µg/mL (Phytophthora cactorum [12])?
Answer: 21%

Question: What about the inhibition of growth at 20 µg/mL (Rhizoctonia solani [13]) of the same molecule?
Answer: 21%

Question: Which inhibition of growth at 200 µg/mL (Fusarium culmorum [1]) does the source give for Oc1ccc(C(=S)NN=C2c3ccccc3-c3ccccc32)c(O)c1 here?
Answer: 0%

Question: And the “log K” value [2]?
Answer: 0.232

Question: And the inhibition of growth at 20 µg/mL (Alternaria alternata [3])?
Answer: 0%

Question: What about the inhibition at 1000 µg/mL (Blumeria graminis [4]) of the same molecule?
Answer: 0%

Question: What about the inhibition of growth at 200 µg/mL (Rhizoctonia solani [5]) of the same molecule?
Answer: 0%

Question: And the inhibition of growth at 20 µg/mL (Botrytis cinerea [6])?
Answer: 0%

Question: What about the inhibition of growth at 20 µg/mL (Fusarium culmorum [7]) of the same molecule?
Answer: 0%

Question: And the inhibition of growth at 200 µg/mL (Botrytis cinerea [8])?
Answer: 21%

Question: What about the inhibition of growth at 200 µg/mL (Alternaria alternata [9]) of the same molecule?
Answer: 41%

Question: What about the inhibition of growth at 200 µg/mL (Phytophthora cactorum [10]) of the same molecule?
Answer: 41%

Question: And the inhibition at 500 µg/mL (Blumeria graminis [11])?
Answer: 0%

Question: What about the inhibition of growth at 20 µg/mL (Phytophthora cactorum [12]) of the same molecule?
Answer: 0%

Question: What about the inhibition of growth at 20 µg/mL (Rhizoctonia solani [13]) of the same molecule?
Answer: 0%

Question: Which inhibition of growth at 200 µg/mL (Fusarium culmorum [1]) does the source give for CC(C)(C)c1cc(NC(=S)c2ccc(O)cc2O)no1 here?
Answer: 61%

Question: And the “log K” value [2]?
Answer: -0.302

Question: What about the inhibition of growth at 20 µg/mL (Alternaria alternata [3]) of the same molecule?
Answer: 21%

Question: What about the inhibition at 1000 µg/mL (Blumeria graminis [4]) of the same molecule?
Answer: 21%

Question: What about the inhibition of growth at 200 µg/mL (Rhizoctonia solani [5]) of the same molecule?
Answer: 41%

Question: And the inhibition of growth at 20 µg/mL (Botrytis cinerea [6])?
Answer: 0%

Question: And the inhibition of growth at 20 µg/mL (Fusarium culmorum [7])?
Answer: 21%

Question: What about the inhibition of growth at 200 µg/mL (Botrytis cinerea [8]) of the same molecule?
Answer: 41%

Question: What about the inhibition of growth at 200 µg/mL (Alternaria alternata [9]) of the same molecule?
Answer: 61%

Question: What about the inhibition of growth at 200 µg/mL (Phytophthora cactorum [10]) of the same molecule?
Answer: 61%

Question: What about the inhibition at 500 µg/mL (Blumeria graminis [11]) of the same molecule?
Answer: 0%

Question: And the inhibition of growth at 20 µg/mL (Phytophthora cactorum [12])?
Answer: 0%

Question: What about the inhibition of growth at 20 µg/mL (Rhizoctonia solani [13]) of the same molecule?
Answer: 0%

Question: For Oc1ccc(C(=S)Nc2ccccc2Sc2ccc(Cl)cc2)c(O)c1, which inhibition of growth at 200 µg/mL (Fusarium culmorum [1]) is on record?
Answer: 21%

Question: What about the “log K” value [2] of the same molecule?
Answer: 0.446

Question: What about the inhibition of growth at 20 µg/mL (Alternaria alternata [3]) of the same molecule?
Answer: 0%

Question: And the inhibition at 1000 µg/mL (Blumeria graminis [4])?
Answer: 0%

Question: And the inhibition of growth at 200 µg/mL (Rhizoctonia solani [5])?
Answer: 21%

Question: What about the inhibition of growth at 20 µg/mL (Botrytis cinerea [6]) of the same molecule?
Answer: 0%

Question: And the inhibition of growth at 20 µg/mL (Fusarium culmorum [7])?
Answer: 0%

Question: And the inhibition of growth at 200 µg/mL (Botrytis cinerea [8])?
Answer: 0%

Question: What about the inhibition of growth at 200 µg/mL (Alternaria alternata [9]) of the same molecule?
Answer: 41%

Question: What about the inhibition of growth at 200 µg/mL (Phytophthora cactorum [10]) of the same molecule?
Answer: 0%

Question: What about the inhibition at 500 µg/mL (Blumeria graminis [11]) of the same molecule?
Answer: 0%

Question: What about the inhibition of growth at 20 µg/mL (Phytophthora cactorum [12]) of the same molecule?
Answer: 0%

Question: And the inhibition of growth at 20 µg/mL (Rhizoctonia solani [13])?
Answer: 0%
